Measured values: ChEMBL document CHEMBL1221342, “Synthesis and in vitro antitumor activity of new 4,5-dihydropyrazole derivatives” (Bioorg Med Chem, 2010)

Experiments:
Type in all cases: functional
CCRF-CEM = test: Growth inhibition of human CCRF-CEM cells after 48 hrs by SRB assay
Summary of the method: (§1)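 NCI 60-cell-line screen. Cells grown in RPMI1640 with 5% fetal calf serum and 2 mM L-glutamine, with inoculum density set by cell line. Preincubated 24 h, then given compound in DMSO at 10^-4 to 10^-8 M (five 10-fold steps) for 48 h continuous exposure. Growth measured by SRB protein assay. GI50, TGI and LC50 reported as –log molar.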

HL-60(TB) = test: Growth inhibition of human HL-60(TB) cells after 48 hrs by SRB assay; conditions: HL-60, 48 h
Summary of the method: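 NCI 60-cell-line screen: cells grown in RPMI1640 with 5% fetal calf serum and 2 mM L-glutamine, preincubated 24 h, then exposed to compound in DMSO at five concentrations (10^-4 to 10^-8 M) for 48 h continuous exposure. Growth estimated by sulforhodamine B protein assay; reported as pGI50 (-log molar concentration inhibiting net cell growth by 50%).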

[1] = Growth inhibition of human […] cells after 48 hrs by SRB assay; summary of the method: as §1
SR = test: Growth inhibition of human SR cells after 48 hrs by SRB assay; summary of the method: as §1
EKVX = test: Growth inhibition of human EKVX cells after 48 hrs by SRB assay; summary of the method: as §1
HOP-62 = test: Growth inhibition of human HOP62 cells after 48 hrs by SRB assay; conditions: HOP-62, 48 h; summary of the method: as §1
NCI-H460 = test: Growth inhibition of human NCI-H460 cells after 48 hrs by SRB assay; conditions: NCI-H460, 48 h; summary of the method: as §1
NCI-H522 = test: Growth inhibition of human NCI-H522 cells after 48 hrs by SRB assay; conditions: NCI-H522, 48 h; summary of the method: as §1
HCT-15 = test: Growth inhibition of human HCT15 cells after 48 hrs by SRB assay; conditions: HCT-15, 48 h; summary of the method: as §1
HT-29 = test: Growth inhibition of human HT-29 cells after 48 hrs by SRB assay; conditions: HT-29, 48 h; summary of the method: as §1
KM12 = test: Growth inhibition of human KM12 cells after 48 hrs by SRB assay; conditions: KM12, 48 h; summary of the method: as §1
SW-620 = test: Growth inhibition of human SW620 cells after 48 hrs by SRB assay; conditions: SW-620, 48 h; summary of the method: as §1
SF-268 = test: Growth inhibition of human SF268 cells after 48 hrs by SRB assay; conditions: SF-268, 48 h; summary of the method: as §1
SF-539 = test: Growth inhibition of human SF539 cells after 48 hrs by SRB assay; conditions: SF-539, 48 h; summary of the method: as §1
SNB-75 = test: Growth inhibition of human SNB75 cells after 48 hrs by SRB assay; conditions: SNB-75, 48 h; summary of the method: as §1
Malme-3M = test: Growth inhibition of human MALME-3M cells after 48 hrs by SRB assay; summary of the method: as §1
M14 = test: Growth inhibition of human M14 cells after 48 hrs by SRB assay; conditions: M14, 48 h; summary of the method: as §1
SK-MEL-2 = test: Growth inhibition of human SK-MEL-2 cells after 48 hrs by SRB assay; conditions: SK-MEL-2, 48 h; summary of the method: as §1
MDA-MB-435 = test: Growth inhibition of human MDA-MB-435 cells after 48 hrs by SRB assay; conditions: MDA-MB-435, 48 h; summary of the method: as §1
SK-MEL-28 = test: Growth inhibition of human SK-MEL-28 cells after 48 hrs by SRB assay; conditions: SK-MEL-28, 48 h; summary of the method: as §1
SK-MEL-5 = test: Growth inhibition of human SK-MEL-5 cells after 48 hrs by SRB assay; conditions: SK-MEL-5, 48 h; summary of the method: as §1
IGROV-1 = test: Growth inhibition of human IGROV1 cells after 48 hrs by SRB assay; conditions: IGROV-1, 48 h; summary of the method: as §1
OVCAR-3 = test: Growth inhibition of human OVCAR-3 cells after 48 hrs by SRB assay; conditions: OVCAR-3, 48 h; summary of the method: as §1
OVCAR-8 = test: Growth inhibition of human OVCAR8 cells after 48 hrs by SRB assay; conditions: OVCAR-8, 48 h; summary of the method: as §1
NCI/ADR-RES = test: Growth inhibition of human NCI/ADR-RES cells after 48 hrs by SRB assay; summary of the method: as §1
SK-OV-3 = test: Growth inhibition of human SKOV3 cells after 48 hrs by SRB assay; conditions: SK-OV-3, 48 h; summary of the method: as §1
786-0 = test: Growth inhibition of human 786-0 cells after 48 hrs by SRB assay; conditions: 786-0, 48 h; summary of the method: as §1
A498 = test: Growth inhibition of human A498 cells after 48 hrs by SRB assay; conditions: A498, 48 h; summary of the method: as §1
CAKI-1 = test: Growth inhibition of human Caki1 cells after 48 hrs by SRB assay; conditions: CAKI-1, 48 h; summary of the method: as §1
RXF 393 = test: Growth inhibition of human RXF393 cells after 48 hrs by SRB assay; conditions: RXF 393, 48 h; summary of the method: as §1
TK-10 = test: Growth inhibition of human TK10 cells after 48 hrs by SRB assay; conditions: TK-10, 48 h; summary of the method: as §1
UO-31 = test: Growth inhibition of human UO31 cells after 48 hrs by SRB assay; conditions: UO-31, 48 h; summary of the method: as §1
DU-145 = test: Growth inhibition of human DU145 cells after 48 hrs by SRB assay; conditions: DU-145, 48 h; summary of the method: as §1
[2] = Growth inhibition of human Hs 578T cells after 48 hrs by SRB assay; summary of the method: as §1
BT-549 = test: Growth inhibition of human BT549 cells after 48 hrs by SRB assay; conditions: BT-549, 48 h; summary of the method: as §1
T47D = test: Growth inhibition of human T47D cells after 48 hrs by SRB assay; summary of the method: as §1

COc1cc(C2=NNC(c3ccc(N(C)C)cc3)C2)cc(OC)c1OC (stereo not given)
20 µM: GI50 (T47D)
31.6 µM: TGI (SK-MEL-2; read-out: pTGI (converted))
5.01 µM: TGI (HL-60(TB); read-out: pTGI (converted)) | TGI (RXF 393; read-out: pTGI (converted)) | GI50 (UO-31) | TGI (DU-145; read-out: pTGI (converted))
0.501 µM: GI50 (KM12) | GI50 (SF-539) | GI50 (IGROV-1)
1 µM: GI50 (SNB-75) | GI50 (MDA-MB-435)
0.794 µM: GI50 (BT-549)
2 µM: GI50 (EKVX) | GI50 (NCI-H522) | GI50 (SF-268) | GI50 (SK-MEL-5) | GI50 (NCI/ADR-RES) | GI50 (786-0) | GI50 (DU-145)
10 µM: GI50 (TK-10) | TGI (BT-549; read-out: pTGI (converted))
3.16 µM: TGI (SF-539; read-out: pTGI (converted)) | GI50 (SK-MEL-2) | TGI (IGROV-1; read-out: pTGI (converted)) | GI50 (A498)
0.631 µM: GI50 (HT-29)
7.94 µM: TGI (SR; read-out: pTGI (converted)) | GI50 (Malme-3M) | TGI (A498; read-out: pTGI (converted))
0.398 µM: GI50 (SW-620)
1.58 µM: GI50 (CCRF-CEM) | GI50 (HL-60(TB)) | GI50 [1]
6.31 µM: TGI (CCRF-CEM; read-out: pTGI (converted)) | TGI (EKVX; read-out: pTGI (converted)) | TGI (NCI-H460; read-out: pTGI (converted)) | TGI (NCI-H522; read-out: pTGI (converted)) | TGI (SK-MEL-5; read-out: pTGI (converted)) | GI50 (OVCAR-3) | TGI ([2]; read-out: pTGI (converted))
3.98 µM: GI50 (OVCAR-8) | GI50 (SK-OV-3)
2.51 µM: GI50 (HCT-15) | GI50 (M14) | GI50 (CAKI-1) | GI50 [2]
15.8 µM: GI50 (SK-MEL-28)
50.1 µM: TGI (UO-31; read-out: pTGI (converted))
> 100 µM: TGI (HOP-62; read-out: pTGI (converted)) | TGI (HCT-15; read-out: pTGI (converted)) | TGI (HT-29; read-out: pTGI (converted)) | TGI (SW-620; read-out: pTGI (converted)) | TGI (SF-268; read-out: pTGI (converted)) | TGI (SNB-75; read-out: pTGI (converted)) | TGI (Malme-3M; read-out: pTGI (converted)) | TGI (SK-MEL-28; read-out: pTGI (converted)) | TGI (OVCAR-3; read-out: pTGI (converted)) | TGI (OVCAR-8; read-out: pTGI (converted)) | TGI (NCI/ADR-RES; read-out: pTGI (converted)) | TGI (SK-OV-3; read-out: pTGI (converted)) | TGI (786-0; read-out: pTGI (converted)) | TGI (CAKI-1; read-out: pTGI (converted)) | TGI (TK-10; read-out: pTGI (converted)) | TGI (T47D; read-out: pTGI (converted))
0.251 µM: GI50 (SR)
12.6 µM: TGI ([1]; read-out: pTGI (converted)) | TGI (KM12; read-out: pTGI (converted))
1.26 µM: GI50 (HOP-62) | GI50 (NCI-H460) | GI50 (RXF 393)
